# Source: ChEMBL document CHEMBL1144837, “Antimitotic and antiproliferative activities of chalcones: forward structure-activity relationship” (J Med Chem, 2008)
# Tests used:
# [1] = test system: K562; test: Cell cycle arrest in human K562 cells assessed as accumulation at G2/M phase at 10 uM after 24 hrs by flow cytometry; format: functional
# In short: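 K562 cells exposed 24 h at 10 µM, then stained with propidium iodide at 4 °C overnight and analysed by flow cytometry. After doublets and aggregates were excluded on an FL2-area/FL2-width plot, cells were assigned to G0/G1, S and G2/M, and the G2/M fraction was scored.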
# [2] = test system: L1210; test: Cytotoxicity against mouse L1210 cells after 24 hrs by MTT assay; format: functional, cell-based; settings: L1210, 24 h
# In short: (§1)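 MTT viability assay: exponentially growing cells were seeded at 3 × 10^3 cells/well and held 24 h before drug addition. Formazan was dissolved in isopropanol and read by absorbance relative to untreated wells. IC50 is the concentration giving 50% growth loss against a control-cell standard curve after 24 h incubation. Run in triplicate, at least three separate experiments.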
# [3] = test system: SW48; test: Cytotoxicity against human SW48 cells after 24 hrs by MTT assay; format: functional, cell-based; settings: SW48, 24 h; in short: as §1
# [4] = test system: N2a; test: Cytotoxicity against mouse N2A cells after 24 hrs by MTT assay; format: functional, cell-based; in short: as §1
# [5] = test system: MCF7; test: Cytotoxicity against human MCF7 cells after 24 hrs by MTT assay; format: functional, cell-based; settings: MCF7, 24 h; in short: as §1
# [6] = test system: K562; test: Cytotoxicity against human K562 cells after 24 hrs by MTT assay; format: functional, cell-based; settings: K562, 24 h; in short: as §1
# [7] = test system: CCRF-CEM; test: Cytotoxicity against human CEM cells after 24 hrs by MTT assay; format: functional, cell-based; in short: as §1
# [8] = Cytotoxicity against human HNO150 cells after 24 hrs by MTT assay; format: functional, cell-based; settings: HNO150, 24 h; in short: as §1
# [9] = test system: RL; test: Cytotoxicity against human RL cells after 24 hrs by MTT assay; format: functional, cell-based; in short: as §1
# [10] = test system: HCT-116; test: Cytotoxicity against human HCT116 cells after 24 hrs by MTT assay; format: functional, cell-based; settings: HCT-116, 24 h; in short: as §1
# [11] = test system: NIH3T3; test: Cytotoxicity against mouse NIH3T3 cells after 24 hrs by MTT assay; format: functional, cell-based; settings: NIH3T3, 24 h; in short: as §1
# [12] = Cytotoxicity against human Messa cells after 24 hrs by MTT assay; format: functional, cell-based; settings: MES-SA; in short: as §1
SMILES,Activity [1] [%],further results
COc1ccc(/C=C/C(=O)c2ccc(OC)cc2OC)c(OC)c1,25,–
O=C(/C=C/c1c(Cl)cccc1Cl)c1ccccc1,28,–
COc1ccc(C(=O)/C=C/c2ccccc2Cl)c(OC)c1,42,–
COc1cc(O)c(C(=O)/C=C/c2ccccc2Cl)c(OC)c1,43,–
COc1cc(O)c(C(=O)/C=C/c2ccccc2OC)c(OC)c1,41,–
CCOc1cc(OCC)c(/C=C/C(=O)c2c(OCC)cc(OCC)cc2OCC)c(OCC)c1,18,–
COc1ccc(C(=O)/C=C/c2cc(OC)c(OC)cc2OC)c(O)c1,15,–
COc1ccc(C(=O)/C=C/c2c(Cl)cccc2OC)c(O)c1,45,–
COc1ccc(/C=C/C(=O)c2c(OC)cccc2OC)c(OC)c1,22,–
CCOc1cccc(OCC)c1C(=O)/C=C/c1c(OC)cc(OC)cc1OC,10,–
COc1cccc(OC)c1C(=O)/C=C/c1c(C)cc(C)cc1C,23,–
COc1cccc(OC)c1C(=O)/C=C/c1c(OC)c(F)c(OC)c(F)c1OC,46,–
COc1cccc(OC)c1C(=O)/C=C/c1cccc(F)c1,27,–
COc1cccc(OC)c1C(=O)/C=C/c1cccc(Cl)c1,19,–
COc1ccc(C(=O)/C=C/c2c(OC)cc(OC)cc2OC)c(O)c1,19,–
COc1cccc(/C=C/C(=O)c2c(OC)cccc2OC)c1,29,–
COc1cc(O)c(C(=O)/C=C/c2c(Cl)cccc2Cl)c(OC)c1,26,–
COc1cc(OC)c(C(=O)/C=C/c2c(OC)cccc2OC)c(OC)c1,64,–
COc1ccc(/C=C/C(=O)c2c(OC)cc(OC)cc2OC)c(OC)c1,15,–
COc1ccc(C(=O)/C=C/c2cccc(F)c2)c(OC)c1,32,–

SMILES,Activity [1] [%],further results
COc1cc(OC)c(/C=C/C(=O)c2c(OC)cccc2OC)c(OC)c1,84,IC50 [2]: 7 µM; IC50 [3]: 0.25 µM; IC50 [4]: 2.2 µM; IC50 [5]: 60 µM; IC50 [6]: 50 µM; IC50 [7]: 0.65 µM; IC50 [8]: 1.3 µM; IC50 [9]: 0.8 µM; IC50 [10]: 0.45 µM; IC50 [11]: 30 µM; IC50 [12]: 1 µM
COc1cccc(OC)c1C(=O)/C=C/c1c(Cl)cccc1Cl,39,–
COc1ccc(C(=O)/C=C/c2cccc(F)c2)c(O)c1,40,–
COc1cccc(OC)c1C(=O)/C=C/c1ccc(C(F)(F)F)cc1,23,–
COc1cccc(OC)c1C(=O)/C=C/c1ccccc1Cl,23,–
COc1cccc(/C=C/C(=O)c2ccc(OC)cc2O)c1,26,–
COc1ccc(C(=O)/C=C/c2cc(OC)ccc2OC)c(O)c1,32,–
COc1ccc(C(=O)/C=C/c2ccc(OC)cc2OC)c(O)c1,18,–
COc1cc(O)c(C(=O)/C=C/c2cccc(F)c2)c(OC)c1,48,–
COc1cc(O)c(C(=O)/C=C/c2c(OC)cccc2OC)c(OC)c1,12,–
COc1cccc(OC)c1/C=C/C(=O)c1c(OC)cccc1OC,78,IC50 [2]: 34 µM; IC50 [3]: 10 µM; IC50 [4]: 55 µM; IC50 [5]: 75 µM; IC50 [6]: 80 µM; IC50 [7]: 6 µM; IC50 [8]: 62 µM; IC50 [9]: 40 µM; IC50 [10]: 9 µM; IC50 [11]: 60 µM; IC50 [12]: 10 µM
COc1ccc(C(=O)/C=C/c2cccc(OC)c2OC)c(O)c1,22,–
COc1ccc(C(=O)/C=C/c2cc(OC)c(OC)c(OC)c2)c(O)c1,20,–
COc1cc(OC)c(/C=C/C(=O)c2c(OC)cc(N)cc2OC)c(OC)c1,74,–
COc1cccc(OC)c1/C=C/C(=O)c1ccccc1,34,–
COc1ccc(C(=O)/C=C/c2ccc(OC)c(OC)c2)c(O)c1,18,–
COc1cc(/C=C/C(=O)c2c(OC)cccc2OC)cc(OC)c1OC,25,–
COc1ccc(/C=C/C(=O)c2c(OC)cccc2OC)c(OC)c1OC,19,–
COc1cc(OC)c(OC)cc1/C=C/C(=O)c1c(OC)cccc1OC,49,–
COc1ccc(C(=O)/C=C/c2c(OC)cccc2OC)c(O)c1,18,–

SMILES,Activity [1] [%],further results
COc1cccc(OC)c1C(=O)/C=C/c1ccccc1,45,–
COc1cc(/C=C/C(=O)c2c(O)cc(OC)cc2OC)cc(OC)c1,11,–
COc1ccc(C(=O)/C=C/c2ccccc2Cl)c(O)c1,67,–
COc1ccc(C(=O)/C=C/c2ccc(OC)c(OC)c2OC)c(O)c1,20,–
CCOc1ccc(/C=C/C(=O)c2c(OCC)cccc2OCC)c(OCC)c1,11,–
COc1ccc(C(=O)/C=C/c2c(F)cccc2Cl)c(O)c1,19,–
COc1cccc(/C=C/C(=O)c2c(O)cc(OC)cc2OC)c1,52,–
COc1ccc(C(=O)/C=C/c2ccc(Cl)cc2)c(O)c1,10,–
COc1cc(O)c(C(=O)/C=C/c2ccc3c(c2)OCO3)c(OC)c1,13,–
CCOc1cc(OCC)c(/C=C/C(=O)c2c(OC)cccc2OC)c(OCC)c1,12,–
COc1cccc(OC)c1C(=O)/C=C/c1ccccc1F,38,–
COc1cc(/C=C/C(=O)c2ccc(OC)cc2O)cc(OC)c1,40,–
CCOc1cccc(OCC)c1C(=O)/C=C/c1c(OC)cccc1OC,14,–
COc1cc(OC)c(/C=C/C(=O)c2c(OC)cc(OC)cc2OC)c(OC)c1,86,IC50 [2]: 8.5 µM; IC50 [3]: 0.8 µM; IC50 [4]: 4 µM; IC50 [5]: 52 µM; IC50 [6]: 50 µM; IC50 [7]: 1.9 µM; IC50 [8]: 10 µM; IC50 [9]: 0.9 µM; IC50 [10]: 1 µM; IC50 [11]: 30 µM; IC50 [12]: 2.2 µM
COc1ccccc1/C=C/C(=O)c1c(OC)cccc1OC,18,–
COc1cc(OC)c(/C=C/C(=O)c2ccc(Cl)c(Cl)c2)c(OC)c1,30,–
COc1ccc(C(=O)/C=C/c2c(OC)cc(OC)cc2OC)c(OC)c1 (stereo in doubt; 3),86,–
COc1ccc(C(=O)/C=C/c2c(OC)cc(OC)cc2OC)c(OC)c1 (stereo in doubt; 52),72,–
COc1cc(O)c(C(=O)/C=C/c2ccccc2)c(OC)c1 [FLAVOKAWAIN B],28,–
CC[C@]1(O)C[C@H]2CN(CCc3c([nH]c4ccccc34)[C@@](C(=O)OC)(c3cc4c(cc3OC)N(C=O)[C@H]3[C@@](O)(C(=O)OC)[C@H](OC(C)=O)[C@]5(CC)C=CCN6CC[C@]43[C@@H]65)C2)C1 [VINCRISTINE],72,–
